This is a sample that favours compounds with a hit; in the whole collection about 1.8% have one here.
APJ antagonist: antagonists of human APJ apelin receptor; P35414; CHO-K1 APJ beta-arrestin complementation, luminescence; inhibition, % at 20 µM; hit rate 0.32% among 330,000; AID 2521;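 active means inhibition above about 40% at 20 µM, limit read from the data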;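 further: cells challenged with 10 nM apelin-13 agonist together with compound; plate controls were apelin-13 plus DMSO wells for no effect and DMSO wells lacking apelin-13 for full effect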
Beta2AR agonist: activates human beta-2 adrenergic receptor causing internalization; P07550; Am2.2-beta2AR cells, FAP receptor internalization, flow cytometry; response, % (test concentration not listed); hit rate 0.43% among 340,000;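 active means response above a set limit, near 3 SD of response in nonfluorescent compounds, cut at about 42% in these data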
Target sequence (P07550 whole entry, looked up): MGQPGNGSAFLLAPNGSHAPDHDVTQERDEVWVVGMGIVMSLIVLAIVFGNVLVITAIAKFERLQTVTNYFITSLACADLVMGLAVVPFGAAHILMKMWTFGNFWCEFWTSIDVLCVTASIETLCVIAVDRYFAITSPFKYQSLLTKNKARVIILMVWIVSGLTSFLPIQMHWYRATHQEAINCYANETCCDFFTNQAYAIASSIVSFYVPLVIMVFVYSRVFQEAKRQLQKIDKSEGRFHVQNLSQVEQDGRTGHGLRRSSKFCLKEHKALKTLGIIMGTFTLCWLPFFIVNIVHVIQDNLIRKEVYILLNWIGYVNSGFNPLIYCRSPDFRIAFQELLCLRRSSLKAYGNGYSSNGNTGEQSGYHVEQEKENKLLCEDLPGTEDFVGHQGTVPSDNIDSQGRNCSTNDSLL
APJ ag: agonists of human APJ apelin receptor; AID 2520; CHO-K1 APJ PathHunter beta-arrestin, luminescence; 0% DMSO wells, 100% apelin; activation, % at 20 µM; hit rate 0.11% among 330,000; P35414;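 active means activation more than six SD over the plate average, tested at 20 µM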;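 further: 0% = DMSO alone and 100% = apelin-13 at 10 nM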
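Assay system: CHO-K1 APJ beta-arrestin complementation cell line / Compound: single test compound dose, 20 µM final, 1% DMSO / Times: overnight seeding, 90 min compound at 25 °C, 1 h detection / Technique: beta-gal luminescence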
EBI2 antag: blocks human EBI2 receptor beta-arrestin signaling; P32249; EBI2 beta-arrestin recruitment, luminescence, 7a,25-OHC stimulated; inhibition, % at 5 µM; hit rate 0.81% among 360,000; AID 651636; in the data active means inhibition above about 38%;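 further: enzyme fragment complementation signal reports receptor beta-arrestin coupling in cells; 0% = agonist plus DMSO wells and 100% = wells without agonist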
CXCR6 inh: blocks human CXCR6 beta-arrestin recruitment; O00574; CHO-K1 PathHunter CXCR6 beta-arrestin, luminescence; inhibition, % at 20 µM; hit rate 0.36% among 360,000; AID 602244; in the data active means inhibition above about 34%, passing the limit was not always enough;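 further: antagonist mode with CXCL16 agonist at 10 nM final; 0% = 10 nM CXCL16 with DMSO and 100% = unstimulated wells without agonist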
Target sequence (O00574 whole entry, looked up): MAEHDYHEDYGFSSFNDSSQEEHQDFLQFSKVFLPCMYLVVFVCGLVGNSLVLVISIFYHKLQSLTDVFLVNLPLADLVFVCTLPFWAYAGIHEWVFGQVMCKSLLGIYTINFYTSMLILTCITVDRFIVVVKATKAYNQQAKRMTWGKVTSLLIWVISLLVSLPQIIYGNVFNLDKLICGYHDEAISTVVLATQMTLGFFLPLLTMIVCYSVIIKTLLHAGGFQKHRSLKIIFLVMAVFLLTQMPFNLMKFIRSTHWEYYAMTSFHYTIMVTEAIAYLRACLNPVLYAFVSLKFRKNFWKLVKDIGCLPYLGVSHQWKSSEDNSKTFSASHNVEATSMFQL
CCR6 antagonist: blocks CCL20-driven beta-arrestin recruitment at human CCR6; CHO-K1 CCR6 PathHunter beta-arrestin, luminescence, CCL20-stimulated; hit rate 0.49% among 340,000; inhibition, % at 20 µM;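 active means compounds whose inhibition of the agonist-driven luminescence signal at 20 µM reaches about 50%, limit read from the data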;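 further: cells stimulated with CCL20 at 14 nM final; plate controls were DMSO with CCL20 for no effect and DMSO without agonist for full effect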
B2AR ag CP1: agonists of human beta-2 adrenergic receptor. shares compounds with Beta2AR agonist. Am2.2-beta2AR cells, FAP surface receptor, flow cytometry; active compounds read low. percent response (surface receptor), % at 10 µM. hit rate 25% among 1,100. AID 540358;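 active means surface receptor percent response at or below 58%, roughly 3 SD from nonfluorescent compounds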
B2AR FAP counter: fluorescence artifact in beta-2AR agonist FAP counterscreen; shares compounds with Beta2AR agonist; Am2.2 cells, FAP fluorogen flow cytometry; active compounds read low; calls only at 10 µM; 1,100 tested, under 10 active; AID 588765;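 active means percent response below a set limit in fluorescence channel 1 and below 50% in channel 8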
CXCR6 antag conf: CXCR6 antagonism confirmation, single concentration; inhibition, % at 20 µM; shares compounds with CXCR6 inh; hit rate 65% among 700; CHO-K1 CXCR6 PathHunter beta-arrestin, luminescence;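 active means mean inhibition over four retests above 40%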;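 further: receptor stimulated with 10 nM CXCL16 agonist; beta-galactosidase fragment complementation upon beta-arrestin recruitment to receptor; plate controls were CXCL16 plus DMSO for no effect and DMSO without CXCL16 for full effect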
EBI2 antag conf: confirmation of human EBI2 receptor antagonists; AID 651997; inhibition, % at 5 µM; shares compounds with EBI2 antag; hit rate 29% among 2,400; EBI2 beta-arrestin luminescence, 7a,25-OHC antagonism;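 active means inhibition of at least 50%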
EBI2 agonist: counter-screen for EBI2 antagonists: EBI2 agonist activity; shares compounds with EBI2 antag; EBI2-expressing cells, agonist mode, luminescence, 60 min; 0% vehicle, 100% 7α,25-dihydroxycholesterol control; activation, % at 5 µM; 2,400 tested, under 10 active;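 active means activation of at least 50%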
bGal counter: beta-galactosidase inhibition counter-screen | shares compounds with EBI2 antag | purified beta-galactosidase, luminescent Galacton Star, 15 min | inhibition, % at 5 µM | hit rate 1% among 2,400;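 active means replicate-average signal at least 3 plate SD below neutral wells, shown as high inhibition, flagging enzyme-inhibiting false positives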;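 further: 0% = DMSO wells with enzyme and 100% = wells lacking enzyme; higher means stronger loss of beta-gal luminescence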
Active calls of the source: *; i = inactive; nt = no result shown.

SMILES	APJ antagonist	Beta2AR agonist	APJ ag	EBI2 antag	CXCR6 inh	CCR6 antagonist	CXCR6 antag conf	others
COc1ccc(C2=NOC(COc3ccc4c(C)cc(=O)oc4c3)C2)c(OC)c1 (centres undefined)	-14.9	20.5	-0.7	2.3	1.2	15.2	nt
O=C1C=C(c2ccc(O)cc2)C[C@@H](c2ccc(Cl)cc2)C1	-5.9	-5.9	-3.1	15.2	-10.0	21.1	nt
CCN(CC)c1ccc([C@H]2[C@@H]3CCCC[C@]3(O)CCN2CC(=O)NCc2ccco2)cc1	-4.8	22.5	1.0	-3.8	5.6	5.6	nt	B2AR ag CP1=126.2;B2AR FAP counter=i
COc1ccccc1CC(O)CC1c2c(cc3c(c2OC)OCO3)CCN1C (centres undefined)	5.3	-0.7	-2.8	-1.4	-0.2	12.6	nt
CC1=C(CC/C(C)=N/NC(N)=S)C(C)(C)CCC1	21.8	4.0	-4.0	28.9	45.7*	19.0	14.7
CCC(=O)OCCNc1cc(Sc2nc3ccccc3[nH]2)c2nonc2c1[N+](=O)[O-]	nt	77.9*	nt	33.5	101.6*	117.0*	106.3*
O=C(NCCc1c[nH]c2ccccc12)c1cccc(S(=O)(=O)Nc2ccccc2Cl)c1	-16.4	-5.4	1.7	7.2	-3.3	-18.3	nt
CC(C)Cc1nc2sc3c(NCc4ccco4)ncnc3c2c2c1COC(C)(C)C2	-8.8	65.1*	-4.3	46.6*	2.8	-5.1	nt	B2AR ag CP1=27.6*;B2AR FAP counter=i;EBI2 antag conf=42.1;EBI2 agonist=0.2;bGal counter=4.2
COc1ccc(C[C@H]2CN3C(=NC[C@@H]3Cc3ccc(O)cc3)N2CCNC(=O)c2ccc(C)c(Br)c2)cc1	17.4	47.3*	15.9	14.4	-1.8	4.7	nt	B2AR ag CP1=94.0;B2AR FAP counter=i
O=C(COC(=O)c1cncc(Br)c1)Nc1ccc(F)c(F)c1F	0.9	0.4	2.6	6.4	-2.5	3.2	nt
O=C(COc1ccc(S(=O)(=O)N2CCOCC2)cc1)Nc1ccccc1F	6.0	3.4	-6.3	-7.3	-1.4	13.8	nt	B2AR ag CP1=97.8;B2AR FAP counter=i
CCN1C(=O)[C@H]2[C@@H](c3ccc(C(F)(F)F)cc3)N[C@]3(CCCN(Cc4ccco4)C3=O)[C@H]2C1=O	nt	nt	nt	-2.8	54.9*	nt	-8.3
COc1ccc(N=C2C(=O)Nc3c(C)cccc32)cc1	24.1	1.0	-6.1	13.7	11.3	39.4	nt
CCCCn1c(=N)n(CC(=O)c2ccc(Br)s2)c2ccccc21	-7.4	82.1*	-2.1	11.8	-0.3	8.3	nt	B2AR ag CP1=0.9*;B2AR FAP counter=i
Cc1ccc(OCCNC(=O)CCNC(=O)c2ccc(Cl)cc2)cc1	11.4	0.0	2.6	3.0	1.5	-1.0	nt
CCN(c1ccccc1)S(=O)(=O)c1ccc2[nH]c(=O)c(=O)[nH]c2c1	9.0	4.7	0.3	-9.3	7.0	2.0	nt
O=C1C(=C(c2ccccc2)N2CCOCC2)Cc2ccccc21	nt	nt	nt	23.9	69.8*	nt	78.0*
COc1ccc(N2CCN(CC(=O)Nc3nc(C)cs3)CC2)cc1	-1.7	-0.1	0.4	-0.9	-13.2	9.1	nt
COc1ccc(-c2cn(Cc3ccc(C(N)=O)cc3)c(-c3ccc(Cl)nc3)n2)cc1	-5.3	-18.1	-3.4	3.1	-8.0	1.2	nt
COC(=O)c1ccc(CNC(=O)c2cc(COc3cncc(Cl)c3)on2)cc1	11.2	-2.4	-4.6	9.5	5.5	0.9	nt	B2AR ag CP1=115.1;B2AR FAP counter=i
Cc1ccc(NC(=O)c2ccc3c(c2)C(=O)N(CC2CCCO2)C3=O)cc1C (centres undefined)	3.4	7.1	-3.2	74.3*	6.5	18.8	nt	B2AR ag CP1=113.0;B2AR FAP counter=i;EBI2 antag conf=52.2*;EBI2 agonist=2.4;bGal counter=-3.6
CCCCc1ccc(NC(=O)CSc2nc(=O)n(CCN(CC)CC)c3c2CCCC3)cc1	27.0	43.3*	1.0	51.1*	8.1	13.3	nt	B2AR ag CP1=102.9;B2AR FAP counter=i;EBI2 antag conf=19.8;EBI2 agonist=0.8;bGal counter=3.0
CN(C)CC1CC/C(=C\c2ccc(O)cc2)C1=O (centres undefined)	nt	2.6	nt	31.3	74.8*	85.7*	76.6*
Cc1cc(C)cc(N2C(=O)CC(Sc3nnnn3-c3ccccc3)C2=O)c1 (centres undefined)	-17.6	50.5*	-1.2	0.9	86.8*	nt	74.9*	B2AR ag CP1=113.8;B2AR FAP counter=i
CC(C)CNC(=O)C1(C)CCCCCN1Cc1ccccc1-c1ccccc1 (centres undefined)	nt	nt	nt	10.2	36.9*	nt	8.2
SMILES	APJ antagonist	Beta2AR agonist	APJ ag	EBI2 antag	CXCR6 inh	CCR6 antagonist	CXCR6 antag conf	others
CCCC(=O)OCCNc1cc(SCc2ccco2)c2nonc2c1[N+](=O)[O-]	-22.9	64.0*	4.6	-26.0	38.2*	67.4*	52.7*
Cc1ccc(S(=O)(=O)c2ccc([N+](=O)[O-])cn2)cc1	26.8	65.0*	2.3	-6.2	54.9*	nt	73.7*	B2AR ag CP1=73.2;B2AR FAP counter=i
CCCC(=O)OCCNc1cc(Sc2nccn2C)c2nonc2c1[N+](=O)[O-]	nt	24.8	nt	49.3*	99.9*	98.6*	105.2*
COc1cc(-c2cccs2)cc(=O)c2c(C)oc(C)c12	-13.5	-12.2	-1.8	-1.9	7.4	13.9	nt	B2AR ag CP1=112.3;B2AR FAP counter=i
Cc1ccc(NCC(=O)c2ccc(C)cc2)cc1	16.6	2.0	-11.2	3.7	44.0*	82.5*	57.8*
CCN(CC(=O)NC(C)(C)C)Cc1nc2c(Br)cc(Br)cc2c(=O)[nH]1	-12.0	-7.7	-4.9	7.3	53.5*	nt	56.1*
Cn1nccc1C(=O)NC1CCN(Cc2ccccc2)CC1	5.7	-4.7	-5.5	-4.6	-1.7	1.6	nt
O=C(O)c1cc(S(=O)(=O)N2CC3CC3C2C(=O)O)c(Cl)cc1Cl (centres undefined)	14.8	0.9	-5.3	5.3	-5.8	-10.4	nt
COc1ccc(/C=C2/CCC(CN3CCOCC3)C2=O)cc1 (centres undefined)	nt	17.6	nt	35.7	70.4*	87.3*	70.0*
COc1ccc(OC)c(C(=O)NC(CC(N)=O)c2ccc(N3CCN(c4ccccn4)CC3)c([N+](=O)[O-])c2)c1 (centres undefined)	-1.6	16.1	-4.1	7.5	3.4	22.2	nt	B2AR ag CP1=141.0;B2AR FAP counter=i
